These results are taken from PubChem BioAssay.

Activity calls are given as the source filed them.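 How the source made its calls, unless noted: active means viability at or under a set limit in both replicates, limit being median viability minus 3 SD (cut at about 48% in these data, passing the limit was not always enough); inconclusive means at or under the limit in just one replicate; inactive means at or above the limit in both replicates.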

Test [1] can be described thus: Her2 expression decrease, cell viability multiplex – SKBR3 breast tumor cells, AlphaScreen, ATP viability, primary screen (AID 461;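 active means Her2 level under about 52% in both replicate screens, with viability over 70% of control, limit read from the data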;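 on Her2 level: lower value means less Her2 protein in the cells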;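 on viability: percent of carrier control wells set as 100% viability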). The settings on record: SKBR3 Her2 protein level, 18-24 h, measured here: SKBR3 viability, ATP luminescence, at 10 µM.
For test [2], the target named is Receptor tyrosine-protein kinase erbB-2 (Homo sapiens) (UniProt P04626). Described as above. To be noted: 18-24 h, at 10 µM, stronger effect = lower value.
Chain of Receptor tyrosine-protein kinase erbB-2 (Homo sapiens) (P04626 whole entry, looked up): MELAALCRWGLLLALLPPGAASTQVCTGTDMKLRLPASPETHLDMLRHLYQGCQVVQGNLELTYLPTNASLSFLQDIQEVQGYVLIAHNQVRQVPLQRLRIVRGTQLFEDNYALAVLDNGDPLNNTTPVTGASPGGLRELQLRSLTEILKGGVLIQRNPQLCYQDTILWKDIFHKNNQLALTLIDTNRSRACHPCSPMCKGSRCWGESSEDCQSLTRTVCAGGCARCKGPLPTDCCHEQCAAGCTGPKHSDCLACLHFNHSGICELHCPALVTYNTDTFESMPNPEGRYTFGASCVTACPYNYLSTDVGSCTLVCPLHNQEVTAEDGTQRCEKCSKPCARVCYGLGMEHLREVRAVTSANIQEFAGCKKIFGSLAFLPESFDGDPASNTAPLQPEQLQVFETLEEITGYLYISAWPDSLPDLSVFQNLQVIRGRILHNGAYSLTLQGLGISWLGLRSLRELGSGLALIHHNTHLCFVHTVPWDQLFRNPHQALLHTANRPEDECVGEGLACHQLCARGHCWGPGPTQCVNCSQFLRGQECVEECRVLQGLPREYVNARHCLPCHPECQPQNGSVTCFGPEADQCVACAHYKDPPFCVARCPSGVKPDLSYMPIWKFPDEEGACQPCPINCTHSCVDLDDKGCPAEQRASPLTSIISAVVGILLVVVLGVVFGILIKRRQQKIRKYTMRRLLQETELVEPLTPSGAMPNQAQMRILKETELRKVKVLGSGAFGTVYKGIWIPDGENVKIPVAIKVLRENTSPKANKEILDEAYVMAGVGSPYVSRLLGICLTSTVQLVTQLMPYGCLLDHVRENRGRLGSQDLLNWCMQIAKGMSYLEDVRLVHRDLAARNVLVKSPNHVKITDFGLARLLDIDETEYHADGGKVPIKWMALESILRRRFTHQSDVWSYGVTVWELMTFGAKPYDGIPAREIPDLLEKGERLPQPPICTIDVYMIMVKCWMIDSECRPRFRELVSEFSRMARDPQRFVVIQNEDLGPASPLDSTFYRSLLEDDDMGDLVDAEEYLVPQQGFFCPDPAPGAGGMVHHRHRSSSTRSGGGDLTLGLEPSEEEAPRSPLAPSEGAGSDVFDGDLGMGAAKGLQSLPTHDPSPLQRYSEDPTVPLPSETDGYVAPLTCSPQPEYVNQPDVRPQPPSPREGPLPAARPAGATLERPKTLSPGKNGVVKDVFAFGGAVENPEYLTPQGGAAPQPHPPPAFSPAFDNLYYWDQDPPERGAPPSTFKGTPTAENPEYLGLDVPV
The nature of test [3]: reduced viability of SK-BR-3 breast cancer cells – cell-based, 24 h, human, pilot screen (AID 572;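 active means viability at or below 10% of carrier control in both of two separate runs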;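 further: compound exposure lasted between 18 and 24 h rather than exactly 24 h; 100% = carrier-treated control wells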). The settings on record: SK-BR-3 viability, CellTiter-Glo luminescence, at 10 µM, stronger effect = lower value.
The nature of test [4]: HUVEC growth inhibition – cell-based, human, primary screen (AID 575;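 active means viability at or below 30% in both replicate assays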;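 further: 100% = median of untreated cell wells with 0.1% DMSO on each plate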). The settings on record: HUVEC proliferation, CellTiter-Glo luminescence, 72 h; at 10 µM; stronger effect = lower value. The gist of the method:
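System – primary HUVEC, no more than 12 passages · Medium – Low-serum (2% FBS) EBM, supplemented · Times – 72 h exposure, 37 °C, 5% CO2, 30 min RT equilibration · Measured by – luminescent ATP assay · Read-out – % viability relative to median vehicle-well signal on each plate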

Test [5] can be described thus: H69AR cell proliferation blockers – human, duplicate replicates, primary screen (AID 580).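 Further: 100% = mean luminescence of untreated wells and 0% = no signal.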 To be noted: H69AR lung tumor cells viability, ATP luminescence, 72 h; at 10 µM; stronger effect = lower value.
Test [6] is described as follows: MRP1 drug-resistance reversers in H69AR cells – cell-based, doxorubicin co-treatment, pilot screen (AID 601;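 active means viability loss from added drug above about 55%, and viability with drug at most 40%, in both replicates, limit read from the data, passing the limit was not always enough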). The settings on record: CellTiter-Glo, 72 h, at 10 µM; for differential viability (reversal): stronger effect = higher value.
Test [7] is described as follows: yeast transport mutant growth inhibition pilot in 384-well plates, post-Golgi transport modulator project (AID 636; in the data active means inhibition above about 31%). To be noted: absorbance 615 nm, about 18 h, stronger effect = higher value.
Test [8] can be described thus: growth suppression of yeast trafficking mutant, preliminary HTS, modulators of trafficking downstream of Golgi apparatus project, 1536-format plate, OD 615 nm (AID 637; in the data active means inhibition above about 30%). The settings on record: yeast transport mutant growth, absorbance 615 nm, 18 h; stronger effect = higher value.
Where [9] appears, read: H69AR cells + 2 uM doxorubicin, measured here: viability with 2 uM doxorubicin, stronger effect = lower value.
The mark [10] stands for this setting: H69AR cells, compound alone cytotoxicity.

As to `CCN(CC)Cc1csc(C(N)=O)c1`, the viability is 108% in test [1]; 108% (inactive) in test [3]; 104% (inactive) in test [4]; 98.1% (inactive) in test [5]; 93.1% in test [6] (setting [9]); 98.1% in test [6] (setting [10]). Further, in test [2], the Her2 level was 107% (inactive). Besides, the differential viability (reversal) in test [6] (H69AR cells + 2 uM doxorubicin) is 5.04% (inactive). The results for the inhibition in test [7] and in test [8] were -1.22% (inactive) and 0.32% (inactive), respectively.

For the compound `CCc1nnc(NC(=O)c2cc3ccccc3oc2=O)s1`, the viability was 104% in test [1]; 104% (inactive) in test [3]; 118% (inactive) in test [4]; 89.7% (inactive) in test [5]; 93.8% in test [6] (setting [9]); 89.7% in test [6] (setting [10]). In addition, the Her2 level in test [2] was 95.5% (inactive). In test [6] (H69AR cells + 2 uM doxorubicin), the differential viability (reversal) is -4.11% (inactive). The inhibition in test [7] is -5.71% (inactive); in test [8], -3.65% (inactive).

Consider `O=C(Nc1cccnc1)c1ccc2c(c1)OCO2`, for which the viability is 119% in test [1]; 119% (inactive) in test [3]; 99.6% (inactive) in test [4]; 97.7% (inactive) in test [5]; 83.9% in test [6] (setting [9]); 97.7% in test [6] (setting [10]). The Her2 level in test [2] is 121% (inactive). The differential viability (reversal) in test [6] (H69AR cells + 2 uM doxorubicin) was 13.8% (inactive). Also, the figures for the inhibition in test [7] and in test [8] were -5.33% (inactive) and 9.84% (inactive), respectively.

In the case of `CCN(CC)S(=O)(=O)c1ccc(N2CCCC2)c(C(=O)OCC(=O)/C(C#N)=C(\C)N)c1`, the viability in test [1] was 91%; in test [3], 91% (inactive); in test [4], 66.7% (inactive); in test [5], 82.6% (inactive); in test [6] (setting [9]), 93.7%; in test [6] (setting [10]) it was 82.6%. Besides, the Her2 level in test [2] is 92.5% (inactive). Moreover, in test [6] (H69AR cells + 2 uM doxorubicin), the differential viability (reversal) was -11.1% (inactive). For the same compound, the inhibition in test [7] was -6.4% (inactive); in test [8], 1.97% (inactive).

Regarding `O=c1c2c3c(sc2n2cnnc2n1CCc1ccccc1)CCCC3`, the viability was 96.5% in test [1]; 96.5% (inactive) in test [3]; 57.7% (inactive) in test [4]; 77.1% (inactive) in test [5]; 68.1% in test [6] (setting [9]); 77.1% in test [6] (setting [10]). Further, the Her2 level in test [2] is 78.5% (inactive). Also, in test [6] (H69AR cells + 2 uM doxorubicin), the differential viability (reversal) was 8.96% (inactive). Moreover, the inhibition is -3.47% (inactive) in test [7] and 6.45% (inactive) in test [8].

As to `O=C(CSc1nc2ccccc2c(=O)n1CCC(=O)N1CCCCC1)NCc1ccccc1`, the viability in test [1] is 102%; in test [3] it was 102% (inactive); in test [4], 99.5% (inactive); in test [5], 81.8% (inactive); in test [6] (setting [9]), 95.1%; in test [6] (setting [10]), 81.8%. Also, in test [2], the Her2 level is 80% (inactive). Further, the differential viability (reversal) in test [6] (H69AR cells + 2 uM doxorubicin) was -13.3% (inactive). The values for the inhibition in test [7] and in test [8] were -1.84% (inactive) and -2.86% (inactive), respectively.

On to `CCN(CC)S(=O)(=O)c1ccc(NC2CCCc3ccccc32)nc1` (stereo not given), for which the viability in test [1] is 71.5%; in test [3], 71.5% (inactive); in test [4] it was 88.6% (inactive); in test [5], 86% (inactive); in test [6] (setting [9]), 85.1%; in test [6] (setting [10]) it was 86%. In addition, the Her2 level in test [2] is 77% (inactive). Besides, in test [6] (H69AR cells + 2 uM doxorubicin), the differential viability (reversal) is 0.97% (inactive). Moreover, the inhibition in test [7] was -4.46% (inactive); in test [8] it was -3.17% (inactive).

As for `COc1ccc(C)cc1S(=O)(=O)Nc1cccnc1`, the viability was 90.5% in test [1]; 90.5% (inactive) in test [3]; 91.2% (inactive) in test [4]; 88.4% (inactive) in test [5]; 86.9% in test [6] (setting [9]); 88.4% in test [6] (setting [10]). The Her2 level in test [2] is 84.5% (inactive). Further, the differential viability (reversal) in test [6] (H69AR cells + 2 uM doxorubicin) was 1.54% (inactive). For the same compound, the inhibition in test [7] was -4.19% (inactive); in test [8], 0.16% (inactive).

Regarding `CCn1c(SC)nc2c(c1=O)SC(C)C2` (stereo not given), the viability is 111% in test [1]; 111% (inactive) in test [3]; 113% (inactive) in test [4]; 98.4% (inactive) in test [5]; 81.2% in test [6] (setting [9]); 98.4% in test [6] (setting [10]). Moreover, the Her2 level in test [2] was 110% (inactive). Besides, the differential viability (reversal) in test [6] (H69AR cells + 2 uM doxorubicin) was 17.2% (inactive). Moreover, the figures for the inhibition in test [7] and in test [8] were -4.67% (inactive) and 1.8% (inactive), respectively.

Regarding `O=C1C2CC=CCC2C(=O)N1c1ccc(Cc2ccncc2)cc1` (stereo not given), the viability is 88% in test [1]; 88% (inactive) in test [3]; 83.8% (inactive) in test [4]; 100% (inactive) in test [5]; 97.8% in test [6] (setting [9]); 100% in test [6] (setting [10]). Further, the Her2 level in test [2] is 96.5% (inactive). The differential viability (reversal) in test [6] (H69AR cells + 2 uM doxorubicin) was 2.21% (inactive). Moreover, the inhibition was 0.78% (inactive) in test [7] and -5.74% (inactive) in test [8].

Consider `c1coc(-c2nnc(NC3=NCCC3)o2)c1`, for which the viability is 100% in test [1]; 100% (inactive) in test [3]; 97.2% (inactive) in test [4]; 98.7% (inactive) in test [5]; 87.3% in test [6] (setting [9]); 98.7% in test [6] (setting [10]). The Her2 level in test [2] is 94% (inactive). In addition, the differential viability (reversal) in test [6] (H69AR cells + 2 uM doxorubicin) was 11.4% (inactive). Besides, the values for the inhibition in test [7] and in test [8] were -5.34% (inactive) and -10.2% (inactive), respectively.

Consider `Cc1cc(C)n2cc(CSc3nnnn3-c3ccc(Cl)cc3)nc2n1`, for which the viability in test [1] was 89.5%; in test [3], 89.5% (inactive); in test [4], 94.1% (inactive); in test [5], 97.6% (inactive); in test [6] (setting [9]), 90.5%; in test [6] (setting [10]), 97.6%. In addition, the Her2 level in test [2] was 89% (inactive). Moreover, the differential viability (reversal) in test [6] (H69AR cells + 2 uM doxorubicin) was 7.13% (inactive). For the same compound, the inhibition in test [7] is -1.73% (inactive); in test [8] it was 0.65% (inactive).

As to `Cn1c(-n2c(-c3ccco3)nc3ccccc3c2=O)nc2ccccc21`, the viability in test [1] was 83%; in test [3], 83% (inactive); in test [4], 89.9% (inactive); in test [5], 90.3% (inactive); in test [6] (setting [9]) it was 85%; in test [6] (setting [10]), 90.3%. Moreover, the Her2 level in test [2] was 98% (inactive). Also, the differential viability (reversal) in test [6] (H69AR cells + 2 uM doxorubicin) was 5.28% (inactive). For the same compound, the inhibition is -1.47% (inactive) in test [7] and 6.56% (inactive) in test [8].

For `COc1ccc(C(=O)N2CCCc3ccccc32)cc1`, the viability in test [1] is 87.5%; in test [3], 87.5% (inactive); in test [4], 116% (inactive); in test [5], 104% (inactive); in test [6] (setting [9]) it was 93%; in test [6] (setting [10]), 104%. In addition, in test [2], the Her2 level is 94% (inactive). Also, the differential viability (reversal) in test [6] (H69AR cells + 2 uM doxorubicin) is 11.1% (inactive). The inhibition in test [7] was -4% (inactive); in test [8], 5.81% (inactive).

Take `COc1ccc2c(C(F)(F)F)cc(=O)oc2c1C`: the viability in test [1] is 92%; in test [3], 92% (inactive); in test [4], 110% (inactive); in test [5], 99.8% (inactive); in test [6] (setting [9]), 93.3%; in test [6] (setting [10]), 99.8%. Also, the Her2 level in test [2] is 99.5% (inactive). In addition, in test [6] (H69AR cells + 2 uM doxorubicin), the differential viability (reversal) is 6.5% (inactive). Moreover, the inhibition in test [7] was -4.67% (inactive); in test [8], 9.68% (inactive).

In the case of `COc1ccc(C(=O)Nc2cccc(C)c2)cc1S(=O)(=O)N1CCOCC1`, the viability was 100% in test [1]; 100% (inactive) in test [3]; 108% (inactive) in test [4]; 93.2% (inactive) in test [5]; 85.5% in test [6] (setting [9]); 93.2% in test [6] (setting [10]). In addition, the Her2 level in test [2] is 83% (inactive). The differential viability (reversal) in test [6] (H69AR cells + 2 uM doxorubicin) was 7.64% (inactive). Also, the inhibition is -5% (inactive) in test [7] and -5.71% (inactive) in test [8].
